ChEMBL document CHEMBL4651341, “The discovery of a novel series of compounds with single-dose efficacy against juvenile and adult Schistosoma species” (PLoS Negl Trop Dis, 2021)
In brackets after ≈: the same amount, converted by molar mass.

What was measured:
Schistosoma mansoni [1] = assay: (§1) Concentration required to kill 50% of 42 day old worms 5 days after drug treatment.; format: functional, organism-based; settings: Puerto Rican, 120 h
In short: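 Adult S. mansoni were perfused from CD1 mice 6 weeks post-infection and washed. They were cultured 3 pairs per well in 1 mL DMEM with 2 mM glutamine, penicillin/streptomycin and 10% FCS […] at 37 °C, 5% CO2. Viability of individual worms was scored on day 5 (120 h).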

[2] = Concentration required to kill 50% MRC-5 cells as detected by Alamar blue staining; format: toxicity, cell-based, MRC5; settings: homo sapiens, read-out: TC50 (the source's name)
Schistosoma haematobium = assay: Concentration required to kill 50% of 84 day old worms 5 days after drug treatment.; format: functional, organism-based; settings: Egyptian, 120 h
Schistosoma mansoni [3] = assay: Percentage of worms remaining following treatment of female CD1 mice infected with S. mansoni worms (21 day old - juvenile or 42 day old - adult) with compound by oral gavage. Worms were recovered by portal perfusion with citrate saline 8-14 days post treatment and counted. Percentages are from a mean of 5 or 6 animals.; format: functional, Mus musculus; design: concentration or dose not given beside the values
In short: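 Female CD1 mice were infected subcutaneously with 150 cercariae and treated at day 21 (juvenile) or day 42 (adult). Single oral gavage, or two doses 12 h apart, given in 7% Tween-80/3% ethanol/water (sonicated) or in 1:19 DMSO:corn oil. Controls received vehicle only. Worm recoveries are group means, n = 5–6.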

Schistosoma mansoni [4] = assay: Concentration required to kill 50% of 21 day old worms 5 days after drug treatment.; format: functional, organism-based; settings: Puerto Rican, 120 h
In short: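 Juvenile S. mansoni (Puerto Rican strain) were perfused from CD1 mice 3 weeks post-infection and washed. They were cultured 6–8 per well in 200 µL DMEM with 2 mM glutamine, penicillin/streptomycin and 10% FCS at 37 °C, 5% CO2. Viability of individual worms was scored on day 5 after dosing (120 h).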

Schistosoma japonicum = assay: as §1; format: functional, organism-based; settings: Chinese, 120 h
[5] = Solubility at 25 degC of compound (diluted from DMSO) in PBS at pH 7.4 determined after 24h (1h sonication, 22h shaking, 1h sonication) by LCMS/MS; format: physicochemical
[6] = Partition coefficient of compound between n-octanol and PBS (pH7.4); format: physicochemical; settings: octanol/water, pH 7.4
In short: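 Shake-flask method using octanol and PBS pH 7.4, each pre-saturated with the other. Compound was shaken 2 h at 850 rpm, 25 °C, then the phases were separated by centrifugation and both layers diluted and analysed by LC-MS/MS. LogD = log(octanol AUC × relative dilution / buffer AUC).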

[7] = Percentage of parent compound remaining after incubation for 30 minutes with cyropreserved mouse hepatocytes at a concentration of 1uM compound and […], determined by LCMS; format: ADME, tissue-based, Hepatocyte; settings: cryopreserved mouse hepatocytes, read-out: Stability
In short: (§2)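 Compound was incubated at 1 µM final (2 µM working solution mixed 1:1 with hepatocyte suspension) in supplemented KHB pH 7.4. Conditions: 37 °C, 5% CO2, gentle mixing, duplicates. Reaction quenched with ice-cold acetonitrile containing standard; analysed by LC-MS/MS. % remaining = AUC at t / AUC at T0.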

[8] = Concentration required to kill 50% MRC5 cells as detected by Alamar blue staining; settings: homo sapiens, read-out: TC50 (the source's name)
[9] = Concentration of drug in plasma at 24h following oral drug adminstration at given dose. Determined by LCMS/MS; format: ADME, organism-based; settings: CD1, mouse
In short: (§3)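 Plasma sampled from the mice of the efficacy experiments, each animal sampled once: one animal per group at 1, 4 and 8 h, two per group at 24 h. Plasma prepared by acetonitrile protein precipitation and analysed by LC-MS against a 10-point calibration line spiked in blank matrix, with QCs at three or more levels.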

[10] = Percentage of parent compound remaining after incubation for 90 minutes with cyropreserved human hepatocytes at a concentration of 1uM compound and 1 million cells/uL, determined by LCMS/MS; format: ADME, tissue-based, Hepatocyte; settings: cryopreserved human hepatocytes, read-out: Stability; in short: as §2
[11] = Solubility at 25 degC of compound (diluted from DMSO) in FaSSIF at pH 6.5 (2.24 g/l of SIF powder [Na-taurocholate: 3.0mM, Lecithin:0.75mM, Pancreatin:10mg/ml], 0.42 g/l of NaOH, 4.4 g/l NaH₂PO₄ monobasic dihydrate, 6.19 g/l NaCl) determined after 24h (1h sonication, 22h shaking, 1h sonication) by LCMS/MS; format: physicochemical
[12] = Mean observed clearance in Swiss albino male mice at 1 mg/kg per compound (administered iv in a mixture of 5 compounds to 3 mice) assessed by LCMS/MS.; format: ADME, organism-based; settings: male, Swiss albino, mouse, in vivo, read-out: Clearance (converted)
In short: (§4)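 Male Swiss albino mice (~30 g), 3 per experiment, mostly dosed as mixtures of 5 compounds iv via the lateral tail vein. Vehicle: 10% DMSO/90% 50 mM Na2HPO4 with 0.5% Tween-80. Blood sampled at 5, 15, 30 min and 1, 2, 4, 8, 24 h. Plasma stored at −20 °C and quantified by LC-MS after acetonitrile precipitation.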

[13] = Mean half-life in Swiss albino male mice at 1 mg/kg per compound (administered iv in a mixture of 5 compounds to 3 mice) assessed by LCMS/MS.; format: ADME, organism-based; settings: mouse, in vivo
In short: (§5)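 Male Swiss albino mice (~30 g), 3 per experiment, mostly dosed as mixtures of 5 compounds iv via the lateral tail vein. Vehicle: 10% DMSO/90% 50 mM Na2HPO4 with 0.5% Tween-80. Plasma stored at −20 °C and quantified by LC-MS after acetonitrile precipitation.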

[14] = Mean plasma concentration at 24h in Swiss albino male mice at […] per compound (administered orally in a mixture of 5 compounds to 3 mice) assessed by LCMS/MS.; format: ADME, organism-based; settings: mouse, po
[15] = Mean oral bioavailability in Swiss albino male mice at […] per compound (administered in a mixture of 5 compounds to 3 mice) assessed by LCMS/MS.; further: dose 2.5 mg/kg; format: ADME, organism-based; settings: male, Swiss albino, mouse, in vivo, read-out: Bioavailability
[16] = Solubility at 25 degC of compound (diluted from DMSO) in FeSSIF at pH 5.0 (11.2 g/l of SIF powder [Na-taurocholate: 15.0mM, Lecithin:3.75mM, Pancreatin:40mg/ml], 4.04 g/l of NaOH, 8.65 g/l Glacial Acetic Acid, 11.87 g/l NaCl) determined after 24h (1h sonication, 22h shaking, 1h sonication) by LCMS/MS; format: physicochemical
[17] = Concentration required to kill 50% HepG2 cells as detected by MTT staining; format: toxicity, cell-based; settings: homo sapiens, read-out: TC50 (the source's name)
[18] = Mean AUC inf in Swiss albino male mice at 1 mg/kg per compound (administered iv in a mixture of 5 compounds to 3 mice) assessed by LCMS/MS.; format: ADME, organism-based; settings: male, Swiss albino, mouse, in vivo; in short: as §4
[19] = Plasma protein binding determined at 10uM by LC-MS/MS.; format: ADME, cell-free
In short: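 Equilibrium dialysis of plasma spiked at 10 µM (0.1% DMSO) against PBS pH 7.4, 6 h at 37 °C, duplicates. Both chambers analysed by LC-MS/MS after acetonitrile precipitation. % free = buffer/plasma area ratio; recovery also calculated.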

[20] = Concentration of drug in plasma at 4h following oral drug adminstration at given dose. Determined by LCMS/MS; format: ADME, organism-based; settings: CD1, mouse; in short: as §3
[21] = Mean plasma concentration at 4h in Swiss albino male mice at […] per compound (administered orally in a mixture of 5 compounds to 3 mice) assessed by LCMS/MS.; format: ADME, organism-based; settings: mouse, po
[22] = Percentage of parent compound remaining after incubation for 90 minutes with cyropreserved mouse hepatocytes at a concentration of 1uM compound and […], determined by LCMS; format: ADME, tissue-based, Hepatocyte; settings: cryopreserved mouse hepatocytes, read-out: Stability; in short: as §2
[23] = Mean time to peak plasma concentration in Swiss albino male mice at […] per compound (administered orally in a mixture of 5 compounds to 3 mice) assessed by LCMS/MS.; format: ADME, organism-based; settings: mouse, po
[24] = Mean volume of distribution at steady state in Swiss albino male mice at 1 mg/kg per compound (administered iv in a mixture of 5 compounds to 3 mice) assessed by LCMS/MS.; format: ADME, organism-based; settings: mouse, in vivo, read-out: Volume; in short: as §5
[25] = Percentage of parent compound remaining after incubation for 30 minutes with cyropreserved human hepatocytes at a concentration of 1uM compound and 1 million cells/uL, determined by LCMS/MS; format: ADME, tissue-based, Hepatocyte; settings: cryopreserved human hepatocytes, read-out: Stability; in short: as §2
[26] = Plasma protein binding determined at 1uM by LC-MS/MS.; format: ADME, cell-free
[27] = Plasma protein binding determined at 10uM by LC-MS/MS.; settings: mouse
[28] = as above; settings: human

solubility kinetic at 24 h [5] [µM]	Lipophilicity [6]	remaining at 0.5 h, 1 µM [7] [%]	concentration at 24 h [9] [ng/mL]	clearance [12] [mL/min/kg]	half-life [13] [h]	concentration at 24 h [14] [ng/mL]	bioavailability [15] [%]	AUC(0-inf) [18] [ng·h/mL]	Binding ([19]; mouse) [%]	concentration at 4 h [20] [ng/mL]	concentration at 4 h [21] [ng/mL]	remaining at 1.5 h, 1 µM [22] [%]	Tmax [23] [h]	Vd [24] [L/kg]	Compound	EC50 (Schistosoma mansoni [1]) [nM]	CC50 [2] [nM]	Efficacy (Schistosoma mansoni [3]) [%]	EC50 (Schistosoma mansoni [4]) [nM]	CC50 [17] [nM]	other results
															O=C(C1CCCCC1)N1CC(=O)N2CCc3ccccc3C2C1 (stereo unspecified) [PRAZIQUANTEL]	300	> 50000	79	4700		EC50 (Schistosoma haematobium): 84.4 nM; EC50 (Schistosoma japonicum): 161 nM
2.29 (≈ 0.823 µg/mL)	3.56 =	26.4													COc1ccc(-c2cnc3cnc(-c4cccc(C(C)C)c4)cn23)cc1O	263	18600		486		CC50 [8]: 18600 nM
0.742 (≈ 0.362 µg/mL)	6.33 =		10.4	3.82	24.7	123	83.2	2210	99.9935	104	208	61.5	0.25	7.32	CCc1nc2cnc(-c3ccc(F)c(C(F)(F)C(F)(F)F)c3)cn2c1-c1c(F)cc(O)cc1F	9.11		49.1	13.6	7230	remaining at 1.5 h, 1 µM [10]: 41.7%; solubility kinetic at 24 h [11]: 111 µM (≈ 54.1 µg/mL); solubility kinetic at 24 h [16]: 200 µM (≈ 97.5 µg/mL); Binding ([19]; human): 99.9955%
1.83 (≈ 0.811 µg/mL)			50.5	4.02		21.4	82.7	2080		705	676	85	2	1.37	CCc1nc2cnc(-c3ccc(F)c(C(F)(F)F)c3)cn2c1-c1ccc2[nH]ncc2c1F	45		89.6	87	13100	
1.42 (≈ 0.647 µg/mL)	4.7 =	81.9	60.4	3.43	16.2	176	95.8	2450	100	75	376	79.5	1	4.37	Fc1ccc(-c2cn3c(-c4ccc5[nH]ncc5c4F)c(C4CC4)nc3cn2)cc1C(F)(F)F	50.7		88	36.1	16100	remaining at 0.5 h, 1 µM [25]: 95.2%; Binding ([19]; human): 100%
2.11 (≈ 0.902 µg/mL)	3.63 =	36.2		79.2	1.92	0.1	7.84	105	99.93		3.5		0.25	5.13	COc1ccc(-c2c(C(C)C)nc3cnc(-c4cccc(C(F)(F)F)c4)cn23)cc1O	< 82	21900		65.9	> 11100	EC50 (Schistosoma haematobium): 61.2 nM; Binding ([26]; human): 100%; Binding ([26]; mouse): 100%; EC50 (Schistosoma japonicum): 85 nM
0.383 (≈ 0.126 µg/mL)	3.62 =														CC(C)c1cccc(-c2cn3c(-c4ccc(O)cc4)cnc3cn2)c1	1340	30000		1500		CC50 [8]: > 30000 nM
2.5 (≈ 1.11 µg/mL)	5.7 =	54.5		58.8	1.6	0.1	8.28	143			5.08		0.25	3.75	COc1ccc(-c2c(C(C)C)nc3cnc(-c4ccc(F)c(C(F)(F)F)c4)cn23)cc1O	< 48.8			177		Binding [27]: 99.9485%
	4.34 =	83.8	460	2.25		151	69.6	3800	99.975	1040	680	53	0.25	1.94	Oc1cc(F)c(-c2c(C3CC3)nc3cnc(-c4ccc(F)c(C(F)(F)F)c4)cn23)c(F)c1	44.3		75	33.7	8900	remaining at 0.5 h, 1 µM [25]: 42.1%; Binding ([19]; human): 100%
2.62 (≈ 0.978 µg/mL)	4.92 =														COc1ccc(-c2cnc3cnc(-c4cccc(C(C)C)c4)cn23)cc1OC	1340	27800		2570		Binding [28]: 99.985%
